From ChEMBL document CHEMBL1149821, “Antimycobacterial activity of diphenylpyraline derivatives” (Eur J Med Chem, 2008)
≈ marks a conversion by molar mass, not a printed value.

Key:
[1] = test system: Mycobacterium tuberculosis; test: Antimicrobial activity against Mycobacterium tuberculosis H37Rv at 6.25 ug/ml by alamar blue assay; type: functional
How it was run: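 M. tuberculosis H37Rv (ATCC 27294) tested in the TAACF screening program by microplate Alamar Blue assay (MABA) at a single concentration of 6.25; read-out was percent growth inhibition.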

[2] = Cytotoxicity against HEK293 cells by MTT assay; type: cell-based; settings: human, read-out: LC50 (the source's name)
How it was run: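 HEK-293 cells seeded at 12 000 cells/well in DMEM with 10% FCS at 37 °C, 5% CO₂. After 48 h, half the medium was renewed. Hydrochloride salts in 17% glycerine/33% DMSO/50% water were added; vehicle served as control. After 72 h, MTT was added for 3 h, then formazan was solubilised with 10% SDS/0.01 M HCl. A544 (reference 640 nm) was read, and LC50 came from a Boltzmann sigmoidal fit.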

[3] = test system: Mycobacterium tuberculosis; test: Antimicrobial activity against Mycobacterium tuberculosis H37Rv by alamar blue assay; type: functional
How it was run: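 M. tuberculosis H37Rv (ATCC 27294) microplate Alamar Blue assay (MABA), run within the TAACF screening program.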

`CN1CCC(OC(c2ccc(Cl)cc2)c2ccc(Cl)cc2)CC1` showed an inhibition at 6.25 µg/mL [1] of 65% and a CC50 [2] of 25.5 µg/mL (≈ 72.7 µM).
`Clc1ccc(C(OC2CCN(CCc3ccccc3)CC2)c2ccc(Cl)cc2)cc1` gave an inhibition at 6.25 µg/mL [1] of 56% and a CC50 [2] of 17.3 µg/mL (≈ 39.2 µM).
`c1ccc(CCN2CCC(OC(c3ccccc3)c3ccccc3)CC2)cc1` gave an inhibition at 6.25 µg/mL [1] of 8% and a CC50 [2] of 14.9 µg/mL (≈ 40.2 µM).
For `CC(C)[C@H]1C[C@@H](OC(c2ccccc2)c2ccccc2)CCN1CCc1ccccc1` (racemic), the inhibition at 6.25 µg/mL [1] was 0% and the CC50 [2] was 62.8 µg/mL (≈ 152 µM).
Work on `CN1CCC(OC(c2ccccc2)c2ccccc2)CC1(C)C` (racemic) yielded an inhibition at 6.25 µg/mL [1] of 18% and a CC50 [2] of 105 µg/mL (≈ 338 µM).
With `CC1(C)C[C@@H](OC(c2ccccc2)c2ccccc2)CCN1c1ccccc1` (racemic) the inhibition at 6.25 µg/mL [1] was 3% and the CC50 [2] was 65.1 µg/mL (≈ 175 µM).
Compound `CC(C)[C@H]1C[C@@H](OC(c2ccc(Cl)cc2)c2ccc(Cl)cc2)CCN1C` (racemic) has an inhibition at 6.25 µg/mL [1] of 74% and a CC50 [2] of 17.9 µg/mL (≈ 45.7 µM).
Compound `CC(C)[C@H]1C[C@@H](OC(c2ccc(Cl)cc2)c2ccc(Cl)cc2)CCN1CCc1ccccc1` (racemic) has an inhibition at 6.25 µg/mL [1] of 0% and a CC50 [2] of 76.5 µg/mL (≈ 158 µM).
Work on `CC(C)[C@H]1C[C@@H](OC(c2ccccc2)c2ccccc2)CCN1C` (relative stereo) yielded an inhibition at 6.25 µg/mL [1] of 68% and a CC50 [2] of 98.1 µg/mL (≈ 303 µM).
`c1ccc(C(O[C@H]2CCN(c3ccccc3)[C@@H](c3ccccc3)C2)c2ccccc2)cc1` (relative stereo) showed an inhibition at 6.25 µg/mL [1] of 39% and a CC50 [2] of 77.8 µg/mL (≈ 185 µM).
Compound `c1ccc(C(O[C@H]2CCN(c3ccccc3)[C@H](c3ccccc3)C2)c2ccccc2)cc1` (relative stereo) has an inhibition at 6.25 µg/mL [1] of 75% and a CC50 [2] of 112 µg/mL (≈ 266 µM).
Work on `CC(C)[C@@H]1C[C@@H](OC(c2ccccc2)c2ccccc2)CCN1C` (relative stereo) yielded an inhibition at 6.25 µg/mL [1] of 12% and a CC50 [2] of 69.4 µg/mL (≈ 215 µM).
`CC(C)[C@H]1C[C@@H](OC(c2ccccc2)c2ccccc2)CCN1c1ccccc1` (relative stereo) showed an inhibition at 6.25 µg/mL [1] of 36% and a CC50 [2] of 69.4 µg/mL (≈ 180 µM).
For `CC(C)[C@@H]1C[C@@H](OC(c2ccccc2)c2ccccc2)CCN1c1ccccc1` (relative stereo), the inhibition at 6.25 µg/mL [1] was 7% and the CC50 [2] was 97.1 µg/mL (≈ 252 µM).
`CN1CCC(OC(c2ccccc2)c2ccccc2)CC1.Cl` [DIPHENYLPYRALINE HYDROCHLORIDE] gave an MIC [3] of 64 µg/mL, an inhibition at 6.25 µg/mL [1] of 5% and a CC50 [2] of 108 µg/mL.
`NNC(=O)c1ccncc1` [ISONIAZID] gave an inhibition at 6.25 µg/mL [1] of over 99% and a CC50 [2] of over 576 µg/mL.
